# High-throughput results deposited in PubChem by several laboratories.
# Autophagy mod: alters autophagy in cells; MEF GFP-LC3 puncta imaging; test concentration mostly 10 µM; calls only at 10 µM (by protocol); 190,000 compounds, 0.98% hits; AID 463193;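 active = percentage of spot-positive cells more than 3 SD above its plate mean, without a fluorescence outlier flag or 80% toxicity; inconclusive = no clear call, values can overlap the other calls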;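 note: spot-positive cell cutoff set from DMSO-treated cells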
# Insulin prom inh: TRM-6 insulin promoter activity inhibition; 130,000 compounds, 0.9% hits; TRM-6 cells (human fetal islet line), insulin promoter-eGFP reporter, imaging; reporter expression induced with tamoxifen; inhibition, % at 2 µM; AID 1273;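 active = inhibition above the mean plus 3 SD, with well images judged a real hit on visual review, cut at about 60% in these data, passing the limit was not always enough; inconclusive = inhibition over the cutoff but images rejected on review; inactive = inhibition not above the cutoff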
# PKD1 inh: inhibitors of human PKD1 kinase. Q15139. PKD1 kinase fluorescence polarization assay. inhibition, % (concentration not given with the values). 200,000 compounds, 0.056% hits; in the data active = inhibition above about 50%
# Arbovirus inh: antivirals against arbovirus infection; arbovirus infection cell-based antiviral screen; inhibition, % at 10 µM; 200,000 compounds, 0.37% hits; in the data active = inhibition above about 30%
# Insulin prom up: MIN6 insulin promoter up-regulation; MIN6 insulin promoter-GFP reporter, high-content imaging; active compounds read high; z-score at 5 µM; 190,000 compounds, 0.3% hits;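 active = z-score above 3 at 5 µM with at least 500 cells counted in the well; inconclusive = wells under 500 cells, flagged as cytotoxic or low count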
# RBBP9 inhibitor: blocks human serine hydrolase RBBP9; O75884; recombinant RBBP9, FP-Rh probe fluorescence polarization; inhibition, % at 7.94 µM; 220,000 compounds, 0.2% hits;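 active = inhibition above the campaign mean of all tested compounds plus 3 SD, cut at about 14% in these data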;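 note: plate controls were DMSO wells with RBBP9 for no effect and wells lacking RBBP9 protein for full effect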
#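 Controls: DMSO-treated enzyme wells and wells lacking RBBP9 | Material: RBBP9 protein | Technique: Fluorescence polarization | Replication: Single well per compound, no replicates | Buffer or medium: Tris-NaCl-Pluronic buffer, pH 8.0 | Timing: 30 min compound preincubation, 45 min probe labeling, 25 °C | Read-out basis: Percent inhibition from mP, scaled between DMSO and no-protein wells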
# * = called active by the depositor; i = inactive; ? = inconclusive; / = no result shown; + = active, no number. An excerpt weighted towards active compounds, which were near 2.1% of everything screened.
SMILES,Autophagy mod,Insulin prom inh,PKD1 inh,Arbovirus inh,Insulin prom up,RBBP9 inhibitor
Cc1cc(O)ccc1C1(c2ccc(O)cc2C)OC(=O)c2ccccc21,i,-338,0,-36,/,-7
COc1ccc(C(=O)NCC(C)(C)SCc2c(C)cc(C)cc2C)cc1,i,-10,-2,46*,-0.74,-9
CS(=O)(=O)N1CCN(C(=O)COc2ccccc2)CC1,+,/,0,3,-0.19,-7
Cc1cc(C)c(S(C)(=O)=O)c(N(C)N)n1,i,75*,4,-1,-0.28,1
c1ccc(-n2ncc3c(NCc4ccc5c(c4)OCO5)ncnc32)cc1,i,-406,-4,1,-0.3,-14
CCCCn1c(-c2nonc2N)nc2ccccc21,i,-29,-3,1,-0.33,-3
CCOc1ccc(N2C(=O)CC(Sc3nnnn3-c3ccccc3)C2=O)cc1 (stereo not given),+,-189,-5,-3,0.05,-4
COc1cc(/C=N/NC(=O)c2sc(N)c(C#N)c2C)ccc1O,i,-51,9,1,-0.01,7
Cc1cccc(NC(=S)N(Cc2ccc(Br)cc2)Cc2ccc(C(=O)O)cc2)c1,i,/,-2,7,-0.06,-5
CCN(CC)c1ccc2cc(C(C)=O)c(=O)oc2c1,i,18,2,-3,0.96,-11
O=C(Nc1ccccc1)C12CC3CC(C1)CC(n1cnc([N+](=O)[O-])n1)(C3)C2,i,/,-4,6,-0.49,-1
C1=C(c2ccccc2)Nc2nnnn2C1,i,23,-9,9,3.1*,0
O=C(CSCc1ccccc1)Nc1cccc(C(=O)Nc2ccccc2C(=O)O)c1,i,/,-1,31*,-0.11,2
COc1cc(/C=N/NC(=O)c2csc3c2CCCC3)cc(OC)c1O,i,19,-5,-5,-0.13,-8
COc1ccc(O[C@H]2C=C[C@@H](c3ccccc3)O[C@@H]2CO/N=C(\C)CCN2CCCCc3nc(C)c(C)cc32)cc1,+,-105,-5,-9,-0.63,-1
Cc1ccnc(NC(c2cccnc2)c2ccc3cccnc3c2O)c1 (stereo not given),i,-33,1,-18,0.57,-7
O=[N+]([O-])c1ccc(N/N=C/c2ccc(O)c(O)c2O)c(S(=O)(=O)N2CCOCC2)c1,i,/,-1,-9,-0.04,-1
COc1cc(N=Nc2cccc(S(N)(=O)=O)c2)c2ccccc2c1N,/,/,/,/,5.9*,8
O=C(O)/C(=C\c1ccc(-c2ccc(F)cc2)o1)c1ccccc1,i,17,-5,44*,-0.43,-2
Cc1snc(S(=O)(=O)/C(C#N)=N/Nc2ccc(C(F)(F)F)cc2)c1C#N,i,71*,-5,3,-0.12,0
COC(=O)CSc1nc(C)cc(C(F)(F)F)c1C#N,i,28,3,-9,-0.47,-3
Cc1ccc(CN2C(=O)c3ccccc3NC23CCN(Cc2ccccc2)CC3)cc1,+,-71,-8,-16,-0.05,-4
CCOC(=O)c1cc2occc2n1Cc1ccc(F)cc1,i,/,-4,-10,-0.28,-2
COC(=O)c1cc(NC(=O)c2cccc(C(F)(F)F)c2)c(=O)oc1C,i,/,4,6,1.7,-10
COc1cc([N+](=O)[O-])ccc1-c1ccc(/C=N/NC(N)=O)o1,/,/,/,/,3.3*,6
SMILES,Autophagy mod,Insulin prom inh,PKD1 inh,Arbovirus inh,Insulin prom up,RBBP9 inhibitor
Cc1cc(C(F)(F)F)c(C#N)c(SCC(=O)Nc2nc3cc(Br)ccc3s2)n1,+,-100,-2,-25,/,-1
CCCCCCN1C2=NCCN2c2ccccc21,i,84*,-1,12,-0.49,-7
O=C(CSc1nnc(CNc2ccc(F)cc2)n1Cc1ccco1)N1CCOCC1,i,-10,0,0,-0.31,-4
CSc1nc(-c2ccco2)nn1C(=O)c1ccco1,i,/,-13,14,-6.6,-1
Cc1ccc(N2CC(O)=C(c3ccccc3)C2=N)cc1,i,73*,1,21,-0.86,5
COc1ccc(-c2ccc(-c3nc4c(c(=O)[nH]c(=O)n4Cc4ccccc4)n3C)o2)c([N+](=O)[O-])c1,i,-7,-18,-28,-0.97,-12
CC(=O)N1N=C(c2cccs2)CC1c1ccc(C)o1 (stereo not given),i,82*,-5,-3,-0.79,-4
O=C(CCCOc1ccc(Cl)cc1Cl)N/N=C/c1ccco1,i,79*,8,-17,0.1,-9
O=C(NNC(=O)c1cccs1)c1ccc(Cl)c([N+](=O)[O-])c1,i,0,3,2,-0.6,-13
CC(=O)c1cc(C#N)c(Oc2ccc(F)cc2)nc1C,i,-23,0,6,-0.47,-8
Cc1cc(NC(=O)CCC(=O)N(Cc2ccco2)C(C(=O)NCC2CCCO2)c2ccncc2)no1 (stereo not given),i,/,74*,0,-0.2,-1
O=C(C[n+]1cc(-c2ccccc2)n2c1CCCCC2)c1ccc(Cl)cc1,i,/,-3,-1,-0.36,-7
NNc1nc2c(-c3ccc(Cl)cc3)nnn2c2ccccc12,+,/,-2,-1,2.3,1
Cc1cc(C)nc(SCSc2nc(C)cc(C)n2)n1,i,/,-10,1,4.5*,-10
COCCn1c(-c2ccccc2Cl)nc2c(c(=O)c3ccccc3n2C)c1=O,i,44,-9,31*,-0.59,1
Cc1ccc(N2C(=O)CC(SCC(=O)Nc3ccc(S(N)(=O)=O)cc3)C2=O)cc1 (stereo not given),i,/,-1,0,/,-13
CCCc1[nH]nc2c1C(c1ccoc1)C(C#N)=C(N)O2 (stereo not given),i,-17,-4,3,-0.18,-6
O=C(Nc1ccccc1)N1N=CCC1c1ccccc1 (stereo not given),i,-10,7,-1,0.08,-6
CCc1ccc(NC(=O)/C(C#N)=C/c2cc3ccc(C)cc3nc2N2CCOCC2)cc1,+,-7,-6,-22,0.55,-6
COc1ccc2c(C=O)cn(C)c2c1,+,/,-5,-3,-0.25,-5
O=[N+]([O-])c1ccc(Oc2ccc(F)cc2)c2ccncc12,i,55,-1,-9,-0.28,12
COc1ccc2ccccc2c1CN1CCN(Cc2ccccc2)CC1,i,78*,-10,23,-1.9,1
CCC(CC)NC(=O)c1cccc(Br)c1,i,88*,-5,-3,-0.44,4
CN(C)c1ccc(/C=C/C=C2/SC(=S)N(c3ccccc3)C2=O)cc1,+,-296,-3,-2,/,-29
COc1ccc2c(CC(=O)O)cc(=O)oc2c1,/,/,/,/,-0.12,-3
COC1=C(c2ccccc2)C(=O)c2ccccc2C1=O,i,/,-7,-31,-1.1,-6
CN(Cc1ccc(O)cc1)C1CCCCC1,i,92*,7,-1,-0.92,0
CCOC(=O)C1CCCN(CCC(=O)Nc2cccc(C)c2)C1 (stereo not given),+,-7,-2,-5,0.41,1
